Reference: ChEMBL document CHEMBL5058577, “EUbOPEN Chemogenomics Library 2 (Multiplex)” (2022)

Tested on: U2OS
Assay: Multiplex assay against U2OS
Assay type: toxicity, cell-based
Details: human
In short: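 Live cells carried four stains from seeding: Hoechst33342, BioTracker Green Microtubule Cytoskeleton Dye, MitoTracker Red and Annexin V Alexa Fluor 680. They were imaged on a CQ1 microscope at 37°C and 5% CO2 after compound addition. Using CellPathfinder machine-learning gating, cells were split into Hoechst high-intensity objects or normal cells, normal cells into healthy, pyknosed or fragmented nuclei, and pyknosed cells into mitotic or apoptotic; tubulin, mitochondrial-mass and membrane-permeability phenotypes are per cents of healthy-nucleus cells.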

[1] = 12 h, 1 µM, compound concentration 1 uM, replicate 1
[2] = 12 h, 1 µM, compound concentration 1 uM, replicate 2
[3] = 12 h, 10 µM, compound concentration 10 uM, replicate 1
[4] = 12 h, 10 µM, compound concentration 10 uM, replicate 2
[5] = 24 h, 1 µM, compound concentration 1 uM, replicate 1
[6] = 24 h, 1 µM, compound concentration 1 uM, replicate 2
[7] = 24 h, 10 µM, compound concentration 10 uM, replicate 1
[8] = 24 h, 10 µM, compound concentration 10 uM, replicate 2
[9] = 48 h, 1 µM, compound concentration 1 uM, replicate 1
[10] = 48 h, 1 µM, compound concentration 1 uM, replicate 2
[11] = 48 h, 10 µM, compound concentration 10 uM, replicate 1
[12] = 48 h, 10 µM, compound concentration 10 uM, replicate 2

## CC(C)(C)c1ccc(S(=O)(=O)Nc2ccc(Cl)cc2C(=O)c2cc[n+]([O-])cc2)cc1 [VERCIRNON]
[1]
  Population Apoptotic (%): 77%
  Population Fragmented Nuclei (%): 28%
  Population Healthy Nuclei (%): 61%
  Population Hoechst High Intensity Objects (%): 1%
  Population Membrane Permeable-Phenotype (%): 8%
  Population Mitochondria Different-Phenotype (%): 5%
  Population Mitotic Cells (%): 22%
  Population Normal (%): 98%
  Population Pyknosed Nuclei (%): 10%
  Population Tubulin-Different-Phenotype (%): 4%
  Total Cell Count: 307
[2]
  Population Apoptotic (%): 100%
  Population Fragmented Nuclei (%): 15%
  Population Healthy Nuclei (%): 79%
  Population Hoechst High Intensity Objects (%): 0%
  Population Mitochondria Different-Phenotype (%): 4%
  Population Mitotic Cells (%): 0%
  Population Normal (%): 99%
  Population Pyknosed Nuclei (%): 5%
  Population Tubulin-Different-Phenotype (%): 3%
  Total Cell Count: 156
[3]
  Population Apoptotic (%): 77%
  Population Fragmented Nuclei (%): 24%
  Population Healthy Nuclei (%): 68%
  Population Hoechst High Intensity Objects (%): 1%
  Population Membrane Permeable-Phenotype (%): 3%
  Population Mitochondria Different-Phenotype (%): 2%
  Population Mitotic Cells (%): 22%
  Population Normal (%): 98%
  Population Pyknosed Nuclei (%): 6%
  Population Tubulin-Different-Phenotype (%): 1%
  Total Cell Count: 266
[4]
  Population Apoptotic (%): 50%
  Population Fragmented Nuclei (%): 21%
  Population Healthy Nuclei (%): 77%
  Population Hoechst High Intensity Objects (%): 0%
  Population Membrane Permeable-Phenotype (%): 15%
  Population Mitotic Cells (%): 50%
  Population Normal (%): 99%
  Population Pyknosed Nuclei (%): 1%
  Population Tubulin-Different-Phenotype (%): 15%
  Total Cell Count: 123
[5]
  Population Apoptotic (%): 89%
  Population Fragmented Nuclei (%): 25%
  Population Healthy Nuclei (%): 67%
  Population Hoechst High Intensity Objects (%): 1%
  Population Membrane Permeable-Phenotype (%): 8%
  Population Mitochondria Different-Phenotype (%): 5%
  Population Mitotic Cells (%): 10%
  Population Normal (%): 98%
  Population Pyknosed Nuclei (%): 7%
  Population Tubulin-Different-Phenotype (%): 4%
  Total Cell Count: 357
[6]
  Population Apoptotic (%): 92%
  Population Fragmented Nuclei (%): 18%
  Population Healthy Nuclei (%): 74%
  Population Hoechst High Intensity Objects (%): 0%
  Population Membrane Permeable-Phenotype (%): 2%
  Population Mitochondria Different-Phenotype (%): 4%
  Population Mitotic Cells (%): 7%
  Population Normal (%): 99%
  Population Tubulin-Different-Phenotype (%): 2%
  Total Cell Count: 183
[7]
  Population Apoptotic (%): 76%
  Population Fragmented Nuclei (%): 21%
  Population Healthy Nuclei (%): 72%
  Population Hoechst High Intensity Objects (%): 2%
  Population Membrane Permeable-Phenotype (%): 1%
  Population Mitochondria Different-Phenotype (%): 1%
  Population Mitotic Cells (%): 23%
  Population Normal (%): 97%
  Population Pyknosed Nuclei (%): 5%
  Population Tubulin-Different-Phenotype (%): 1%
  Total Cell Count: 297
[8]
  Population Apoptotic (%): 71%
  Population Fragmented Nuclei (%): 22%
  Population Hoechst High Intensity Objects (%): 1%
  Population Membrane Permeable-Phenotype (%): 13%
  Population Mitotic Cells (%): 28%
  Population Normal (%): 98%
  Population Pyknosed Nuclei (%): 4%
  Population Tubulin-Different-Phenotype (%): 15%
  Total Cell Count: 160
[9]
  Population Apoptotic (%): 82%
  Population Fragmented Nuclei (%): 19%
  Population Healthy Nuclei (%): 73%
  Population Hoechst High Intensity Objects (%): 3%
  Population Membrane Permeable-Phenotype (%): 5%
  Population Mitochondria Different-Phenotype (%): 3%
  Population Mitotic Cells (%): 17%
  Population Normal (%): 96%
  Population Pyknosed Nuclei (%): 6%
  Population Tubulin-Different-Phenotype (%): 4%
  Total Cell Count: 515
[10]
  Population Apoptotic (%): 84%
  Population Fragmented Nuclei (%): 15%
  Population Healthy Nuclei (%): 75%
  Population Hoechst High Intensity Objects (%): 4%
  Population Membrane Permeable-Phenotype (%): 7%
  Population Mitochondria Different-Phenotype (%): 2%
  Population Mitotic Cells (%): 15%
  Population Normal (%): 95%
  Population Pyknosed Nuclei (%): 9%
  Population Tubulin-Different-Phenotype (%): 2%
  Total Cell Count: 296
[11]
  Population Apoptotic (%): 79%
  Population Fragmented Nuclei (%): 18%
  Population Healthy Nuclei (%): 75%
  Population Hoechst High Intensity Objects (%): 1%
  Population Membrane Permeable-Phenotype (%): 2%
  Population Mitochondria Different-Phenotype (%): 1%
  Population Mitotic Cells (%): 20%
  Population Normal (%): 98%
  Population Pyknosed Nuclei (%): 5%
  Population Tubulin-Different-Phenotype (%): 1%
  Total Cell Count: 414
[12]
  Population Apoptotic (%): 77%
  Population Fragmented Nuclei (%): 26%
  Population Healthy Nuclei (%): 65%
  Population Hoechst High Intensity Objects (%): 2%
  Population Membrane Permeable-Phenotype (%): 8%
  Population Mitochondria Different-Phenotype (%): 5%
  Population Mitotic Cells (%): 22%
  Population Normal (%): 97%
  Population Pyknosed Nuclei (%): 8%
  Population Tubulin-Different-Phenotype (%): 11%
  Total Cell Count: 215

## C[C@@H]1C[C@H]2[C@@H]3CCC4=CC(=O)C=C[C@]4(C)[C@@]3(F)[C@@H](O)C[C@]2(C)[C@@]1(O)C(=O)CO [DEXAMETHASONE]
[1]
  Population Apoptotic (%): 77%
  Population Fragmented Nuclei (%): 21%
  Population Healthy Nuclei (%): 70%
  Population Hoechst High Intensity Objects (%): 2%
  Population Membrane Permeable-Phenotype (%): 2%
  Population Mitochondria Different-Phenotype (%): 0%
  Population Mitotic Cells (%): 22%
  Population Normal (%): 97%
  Population Pyknosed Nuclei (%): 7%
  Population Tubulin-Different-Phenotype (%): 1%
  Total Cell Count: 238
[2]
  Population Apoptotic (%): 80%
  Population Fragmented Nuclei (%): 20%
  Population Healthy Nuclei (%): 75%
  Population Hoechst High Intensity Objects (%): 0%
  Population Membrane Permeable-Phenotype (%): 4%
  Population Mitochondria Different-Phenotype (%): 1%
  Population Mitotic Cells (%): 20%
  Population Normal (%): 99%
  Population Pyknosed Nuclei (%): 4%
  Population Tubulin-Different-Phenotype (%): 3%
  Total Cell Count: 124
[3]
  Population Apoptotic (%): 80%
  Population Fragmented Nuclei (%): 20%
  Population Healthy Nuclei (%): 69%
  Population Hoechst High Intensity Objects (%): 2%
  Population Membrane Permeable-Phenotype (%): 6%
  Population Mitochondria Different-Phenotype (%): 1%
  Population Mitotic Cells (%): 19%
  Population Normal (%): 97%
  Population Pyknosed Nuclei (%): 9%
  Population Tubulin-Different-Phenotype (%): 2%
  Total Cell Count: 319
[4]
  Population Apoptotic (%): 84%
  Population Fragmented Nuclei (%): 16%
  Population Healthy Nuclei (%): 76%
  Population Hoechst High Intensity Objects (%): 0%
  Population Membrane Permeable-Phenotype (%): 7%
  Population Mitochondria Different-Phenotype (%): 2%
  Population Mitotic Cells (%): 15%
  Population Normal (%): 100%
  Population Pyknosed Nuclei (%): 7%
  Population Tubulin-Different-Phenotype (%): 3%
[5]
  Population Apoptotic (%): 96%
  Population Fragmented Nuclei (%): 19%
  Population Healthy Nuclei (%): 71%
  Population Hoechst High Intensity Objects (%): 2%
  Population Membrane Permeable-Phenotype (%): 4%
  Population Mitochondria Different-Phenotype (%): 2%
  Population Mitotic Cells (%): 4%
  Population Normal (%): 97%
  Population Pyknosed Nuclei (%): 8%
  Population Tubulin-Different-Phenotype (%): 2%
  Total Cell Count: 288
[6]
  Population Apoptotic (%): 90%
  Population Fragmented Nuclei (%): 18%
  Population Healthy Nuclei (%): 73%
  Population Membrane Permeable-Phenotype (%): 6%
  Population Mitochondria Different-Phenotype (%): 0%
  Population Mitotic Cells (%): 9%
  Population Pyknosed Nuclei (%): 7%
  Population Tubulin-Different-Phenotype (%): 4%
[7]
  Population Apoptotic (%): 82%
  Population Fragmented Nuclei (%): 17%
  Population Healthy Nuclei (%): 74%
  Population Hoechst High Intensity Objects (%): 1%
  Population Membrane Permeable-Phenotype (%): 6%
  Population Mitochondria Different-Phenotype (%): 0%
  Population Mitotic Cells (%): 17%
  Population Normal (%): 98%
  Population Pyknosed Nuclei (%): 7%
  Population Tubulin-Different-Phenotype (%): 2%
  Total Cell Count: 378
[8]
  Population Apoptotic (%): 75%
  Population Fragmented Nuclei (%): 14%
  Population Healthy Nuclei (%): 79%
  Population Hoechst High Intensity Objects (%): 0%
  Population Mitochondria Different-Phenotype (%): 2%
  Population Mitotic Cells (%): 25%
  Population Normal (%): 99%
  Population Pyknosed Nuclei (%): 5%
  Total Cell Count: 219
[9]
  Population Apoptotic (%): 84%
  Population Fragmented Nuclei (%): 20%
  Population Healthy Nuclei (%): 72%
  Population Hoechst High Intensity Objects (%): 1%
  Population Membrane Permeable-Phenotype (%): 1%
  Population Mitochondria Different-Phenotype (%): 1%
  Population Mitotic Cells (%): 16%
  Population Normal (%): 98%
  Population Pyknosed Nuclei (%): 6%
  Population Tubulin-Different-Phenotype (%): 0%
  Total Cell Count: 391
[10]
  Population Apoptotic (%): 71%
  Population Fragmented Nuclei (%): 17%
  Population Healthy Nuclei (%): 74%
  Population Hoechst High Intensity Objects (%): 2%
  Population Membrane Permeable-Phenotype (%): 3%
  Population Mitochondria Different-Phenotype (%): 3%
  Population Mitotic Cells (%): 28%
  Population Normal (%): 97%
  Population Pyknosed Nuclei (%): 7%
  Population Tubulin-Different-Phenotype (%): 4%
  Total Cell Count: 186
[11]
  Population Apoptotic (%): 92%
  Population Fragmented Nuclei (%): 14%
  Population Healthy Nuclei (%): 77%
  Population Hoechst High Intensity Objects (%): 2%
  Population Membrane Permeable-Phenotype (%): 4%
  Population Mitochondria Different-Phenotype (%): 1%
  Population Mitotic Cells (%): 7%
  Population Normal (%): 97%
  Population Pyknosed Nuclei (%): 8%
  Population Tubulin-Different-Phenotype (%): 1%
  Total Cell Count: 497
[12]
  Population Apoptotic (%): 86%
  Population Fragmented Nuclei (%): 16%
  Population Healthy Nuclei (%): 76%
  Population Membrane Permeable-Phenotype (%): 5%
  Population Mitochondria Different-Phenotype (%): 0%
  Population Mitotic Cells (%): 13%
  Population Pyknosed Nuclei (%): 7%
  Total Cell Count: 294
